A selection: hits, their analogues and other compounds. The true share with any hit is near 2.6%.
HEK293 NFkB inh – lowers PMA/ionomycin-induced NF-kB signal in HEK293 cells; inhibition, % at 3 µM; HEK-293 NF-kB luciferase reporter, luminescence; 62,000 tested, 0.21% active;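 active = inhibition above the mean of all tested compounds plus 3 SD, cut at about 40% in these data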;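 also: 0% = stimulated DMSO wells and 100% = 10 µM reference inhibitor 5653914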
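Timing: 1 h pretreatment, 16 h stimulation, 37 °C; system: HEK-293 cells with stable firefly luciferase reporter driven by four HIV NF-kB elements; doses: 3 µM once, 0.30% DMSO; measured by: luciferase luminescence; control set: DMSO and 10 µM reference inhibitor; repeats: single test; reagent: PMA plus ionomycin mix as NF-kB-activating stimulus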
5HT1E antag – blocks the human 5-HT1E serotonin receptor; AID 571; CHO 5-HT1E Ga15 NFAT-bla reporter, FRET, antagonist; P28566; 65,000 tested, 0.99% active; inhibition, % at 6 µM;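 active = inhibition above a set limit, the mean inhibition across every tested compound plus 3 SD, cut at about 29% in these data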;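 also: signal is the 460 over 535 nm emission ratio of beta-lactamase substrate; 0% = agonist plus DMSO wells and 100% = wells without agonist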
5-HT1A blocker – blocks the human serotonin 5-HT1a receptor. CHO 5-HT1a Ga15 NFAT-bla reporter, antagonist mode. inhibition, % at 10 µM. 62,000 tested, 0.68% active. AID 612;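 active = inhibition above the mean of all tested compounds plus 3 SD, cut at about 43% in these data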;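 also: receptor stimulated by 5-CT agonist at 100 nM near EC80; beta-lactamase reporter measured by ratiometric fluorescence of a cleavable substrate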
Target sequence (P08908 whole entry, looked up): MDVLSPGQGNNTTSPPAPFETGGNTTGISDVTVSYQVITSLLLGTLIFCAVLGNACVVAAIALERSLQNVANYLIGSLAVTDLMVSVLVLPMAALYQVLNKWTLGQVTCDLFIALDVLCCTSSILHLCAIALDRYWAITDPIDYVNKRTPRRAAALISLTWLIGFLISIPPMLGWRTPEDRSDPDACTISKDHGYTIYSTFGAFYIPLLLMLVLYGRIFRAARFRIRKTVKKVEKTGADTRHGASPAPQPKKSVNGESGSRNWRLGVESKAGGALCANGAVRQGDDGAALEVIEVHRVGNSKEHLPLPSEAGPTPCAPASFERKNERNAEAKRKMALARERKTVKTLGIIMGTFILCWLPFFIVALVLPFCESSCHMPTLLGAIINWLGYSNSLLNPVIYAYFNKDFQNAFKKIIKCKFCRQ
5HT1a ag – 5-HT1a (human) receptor agonism. P08908. CHO 5-HT1a Ga15 NFAT-bla reporter, FRET ratio; 0% basal, 100% maximal reference agonist. activation, % at 10 µM. 65,000 tested, 0.56% active. AID 567;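 active = activation above the screen-wide mean activation plus 3 SD, cut at about 19% in these data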;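 also: 0% = DMSO wells and 100% = 5-CT at EC100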
HTR1E agonist – activates the human 5-HT1E serotonin receptor | P28566 | CHO 5-HT1E Ga15 NFAT-bla reporter, FRET; 0% DMSO wells, 100% control agonist wells | activation, % at 6 µM | 65,000 tested, 0.69% active | AID 574;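 active = activation above a set limit, the screen-wide mean activation plus 3 SD, cut at about 8.5% in these data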;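 also: 100% = positive control agonist at 1 µM giving full maximal response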
* = called active by the depositor.

How did COCCN1CN=C(Nc2nc3ccccc3s2)NC1 do in these assays?
HEK293 NFkB inh: 13; 5HT1E antag: -3; 5-HT1A blocker: 7; 5HT1a ag: -2; HTR1E agonist: 0

How did COc1ccc(-n2nnnc2SCC(=O)Nc2cccc(C)n2)cc1OC do in these assays?
HEK293 NFkB inh: 11; 5HT1E antag: 18; 5-HT1A blocker: -5; 5HT1a ag: -1; HTR1E agonist: -1

What do the screens show for `Cc1cc(C)n(CCCNCC(O)c2ccccc2)n1` (configuration not stated)?
HEK293 NFkB inh: 17; 5HT1E antag: -7; 5-HT1A blocker: -4; 5HT1a ag: 0; HTR1E agonist: -1

What do the screens show for `CN1CCN(C2=C(Cl)C(=O)N(C3CCCCC3)C2=O)CC1`?
HEK293 NFkB inh: 8; 5HT1E antag: 28; 5-HT1A blocker: 12; 5HT1a ag: 4; HTR1E agonist: 39*

How did CCN1CCN(C(c2cccs2)C(C)NC(=O)c2cccnc2)CC1 (configuration not stated) do in these assays?
HEK293 NFkB inh: 7; 5HT1E antag: -5; 5-HT1A blocker: -10; 5HT1a ag: -1; HTR1E agonist: 0

Results for Cc1sc2nc(NCCO)[nH]c(=O)c2c1C ?
HEK293 NFkB inh: 1; 5HT1E antag: 6; 5-HT1A blocker: 2; 5HT1a ag: -1; HTR1E agonist: 1

How did C=CCc1ccccc1OCC(O)CN1CCN(c2ccc(C)cc2)CC1 (configuration not stated) do in these assays?
HEK293 NFkB inh: 8; 5HT1E antag: 6; 5-HT1A blocker: 73*; 5HT1a ag: -1; HTR1E agonist: 0

Results for CC(C)CC(c1nnnn1Cc1ccco1)N1CCN(c2cccc(Cl)c2)CC1 (configuration not stated) ?
HEK293 NFkB inh: 9; 5HT1E antag: 13; 5-HT1A blocker: 46*; 5HT1a ag: 5; HTR1E agonist: -2

Results for Clc1ccc(-c2nc(NCCN3CCOCC3)c3ccccc3n2)cc1 ?
HEK293 NFkB inh: 17; 5HT1E antag: 3; 5-HT1A blocker: -9; 5HT1a ag: 45*; HTR1E agonist: 0

How did CCNc1nc(NC(C)(C)C)nc(N(C#N)CC)n1 do in these assays?
HEK293 NFkB inh: 6; 5HT1E antag: 29*; 5-HT1A blocker: -7; 5HT1a ag: 2; HTR1E agonist: 0

What do the screens show for `COc1ccccc1-n1cnc2cc(NCc3ccco3)ccc21`?
HEK293 NFkB inh: 26; 5HT1E antag: 34*; 5-HT1A blocker: 29; 5HT1a ag: 0; HTR1E agonist: -2

Results for COC(=O)C1=C(N)n2c(s/c(=C\c3cccnc3)c2=O)=C(C(=O)OC)C1c1cccnc1 (configuration not stated) ?
HEK293 NFkB inh: 7; 5HT1E antag: 7; 5-HT1A blocker: 5; 5HT1a ag: -3; HTR1E agonist: 1

How did O=C(O)CSCC(=O)NCc1ccccc1 do in these assays?
HEK293 NFkB inh: 12; 5HT1E antag: -4; 5-HT1A blocker: -6; 5HT1a ag: -2; HTR1E agonist: -1

What do the screens show for `COC(=O)c1cc(OC)c(OC)cc1NC(=O)C1CCC(=O)N1S(=O)(=O)c1ccc(C)cc1` (configuration not stated)?
HEK293 NFkB inh: 24; 5HT1E antag: 36*; 5-HT1A blocker: 15; 5HT1a ag: 3; HTR1E agonist: 0

How did CCn1c(=O)cc(SCC(=O)NCCCN2CCN(c3ccc(F)cc3)CC2)c2ccccc21 do in these assays?
HEK293 NFkB inh: 13; 5HT1E antag: -8; 5-HT1A blocker: 47*; 5HT1a ag: 4; HTR1E agonist: 0

What do the screens show for `Cc1ccc(Oc2ccc(S(=O)(=O)N3CCOCC3)cc2C(N)=O)c(-n2nc3ccccc3n2)c1`?
HEK293 NFkB inh: 28; 5HT1E antag: 39*; 5-HT1A blocker: 18; 5HT1a ag: 2; HTR1E agonist: 0

Results for COc1cc2c(cc1OC)C(C(=O)Nc1ccc3c(c1)OCCO3)C1c3ccccc3CCN1C2=O (configuration not stated) ?
HEK293 NFkB inh: -5; 5HT1E antag: 0; 5-HT1A blocker: -4; 5HT1a ag: 1; HTR1E agonist: 0

How did COc1cc2c(cc1OC)C(COc1ccc3c(C)cc(=O)oc3c1)N(C(=O)c1ccco1)CC2 (configuration not stated) do in these assays?
HEK293 NFkB inh: 12; 5HT1E antag: 30*; 5-HT1A blocker: 6; 5HT1a ag: 2; HTR1E agonist: 0

Results for COc1cc(C2C(C#N)=C(N)Oc3cc(O)ccc32)cc2c1OCO2 (configuration not stated) ?
HEK293 NFkB inh: 11; 5HT1E antag: -11; 5-HT1A blocker: 1; 5HT1a ag: 2; HTR1E agonist: 0

What do the screens show for `CN1CCN2c3ccccc3Cc3ccccc3C2C1` (configuration not stated)?
5HT1E antag: 5; 5HT1a ag: 0; HTR1E agonist: 86*

What do the screens show for `CC1(c2ccc(Cl)cc2)NC(=O)N(CC(=O)NC(=O)NCc2ccco2)C1=O` (configuration not stated)?
HEK293 NFkB inh: 8; 5HT1E antag: -12; 5-HT1A blocker: -7; 5HT1a ag: 2; HTR1E agonist: -1

Results for CCC(=O)N1CCN(c2ccc(NC(=O)c3cc4ccccc4o3)cc2Cl)CC1 ?
HEK293 NFkB inh: 12; 5HT1E antag: 36*; 5-HT1A blocker: 31; 5HT1a ag: 1; HTR1E agonist: 0

What do the screens show for `N#Cc1c(N)n(C2CCCCC2)c2nc3ccccc3nc12`?
HEK293 NFkB inh: 4; 5HT1E antag: 27; 5-HT1A blocker: -14; 5HT1a ag: 25*; HTR1E agonist: 7

What do the screens show for `CCn1cnc2sc(C(=O)N3CCN(Cc4ccc5c(c4)OCO5)CC3)c(C)c2c1=O`?
HEK293 NFkB inh: 16; 5HT1E antag: 3; 5-HT1A blocker: 5; 5HT1a ag: -2; HTR1E agonist: 0

Results for CC(C)CCn1c(CN2CCN(C(=O)c3ccco3)CC2)nc2c1c(=O)n(C)c(=O)n2C ?
HEK293 NFkB inh: 8; 5HT1E antag: 1; 5-HT1A blocker: 1; 5HT1a ag: 57*; HTR1E agonist: 1

What do the screens show for `CCc1ccc(OCc2nnc(SCC(=O)NCc3ccco3)o2)cc1`?
HEK293 NFkB inh: 17; 5HT1E antag: 1; 5-HT1A blocker: -2; 5HT1a ag: 0; HTR1E agonist: 2

How did Cc1ccc(-c2nnc3n2N=C(c2ccccc2)CS3)cc1 do in these assays?
HEK293 NFkB inh: -5; 5HT1E antag: 45*; 5-HT1A blocker: 5; 5HT1a ag: -1; HTR1E agonist: 1

How did Cc1ccc(C(=O)C2CCN(CC(=O)Nc3ccc(N(C)C)cc3)CC2)cc1 do in these assays?
HEK293 NFkB inh: 10; 5HT1E antag: 4; 5-HT1A blocker: -7; 5HT1a ag: 2; HTR1E agonist: 12*

What do the screens show for `COc1cccc(C(=O)CSc2nnc(COc3cccc4cccnc34)o2)c1`?
HEK293 NFkB inh: 9; 5HT1E antag: 12; 5-HT1A blocker: 6; 5HT1a ag: 46*; HTR1E agonist: -2
